Data: ChEMBL document CHEMBL2424618, “Design, synthesis and ex vivo evaluation of colon-specific azo based prodrugs of anticancer agents” (Bioorg Med Chem Lett, 2013)

How the values were obtained:
COLO 205 = experiment: Cytotoxicity against human COLO205 cells after 48 hrs by MTT assay; type: functional, cell-based; settings: COLO 205, 48 h
Procedure, shortened: (§1)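 MTT colorimetric microculture assay in human colorectal cells, 5 × 10⁵ per well. After 48 h, cells incubated at 37 °C in 0.1% DMSO with compound. Sample removed, cells washed with PBS pH 7.4, MTT added. After 4 h, […] added and absorbance read at 595 nm. Triplicates; IC50 given as mean SD, p < 0.05 significant.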

[1] = Prodrug activation in rat fecal material after 24 hrs; type: ADME, tissue-based, Feces
Procedure, shortened: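 About 1 g fresh rat feces per tube with prodrug in phosphate buffer pH 7.4, diluted with 5 ml buffer to 50 µg/ml, incubated at 37 °C. Aliquots taken over time and read by double-beam UV spectrophotometry at compound-specific wavelengths. Cumulative % release at 24 h; mean SD, n = 6.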

[2] = Chemical stability of the compound in 0.1 N HCl solution at pH 1.2; type: physicochemical; settings: buffer
Procedure, shortened: (§2)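 Prodrug held in acidic buffer (pH 1.2, 0.1 N HCl) or basic buffer (pH 7.4) at 37 °C. Aliquots withdrawn at time intervals and remaining prodrug read by UV spectrophotometry at compound-specific wavelengths (306/256, 274/284 or 280/260 nm for acid/pH 7.4). Release reported as % after 24 h; mean SD, n = 6.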

[3] = Prodrug activation in rat cecum content in presence of azoreductase; type: tissue-based, Caecum
Procedure, shortened: (§3)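 Cecal content, small-intestine content, SI mucosa or LI mucosa taken from Wistar rats and suspended in cold PBS pH 7.4 as 10% (w/v) slurry. Cecal content bubbled with nitrogen. Other tissues homogenized and centrifuged to 2% w/w. All stored at −20 °C. Prodrug incubated with each preparation, azo-bond cleavage followed by UV, and % drug release determined.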

[4] = Prodrug activation in rat small intestine mucosa in presence of azoreductase; type: tissue-based; procedure, shortened: as §3
[5] = Prodrug activation in rat small intestine content in presence of azoreductase; type: tissue-based; procedure, shortened: as §3
[6] = Prodrug activation in rat large intestine mucosa in presence of azoreductase; type: tissue-based; procedure, shortened: as §3
[7] = Cytotoxicity against human COLO320DM cells after 48 hrs by MTT assay; type: functional, cell-based; settings: COLO 320DM; procedure, shortened: as §1
[8] = Chemical stability of the compound in phosphate buffer at pH 7.4; type: physicochemical; procedure, shortened: as §2
HT-29 = experiment: Cytotoxicity against human HT-29 cells after 48 hrs by MTT assay; type: functional, cell-based; settings: HT-29, 48 h; procedure, shortened: as §1

Drug metabolism [1] [%] | Stability [2] | Drug metabolism [3] [%] | Drug metabolism [4] [%] | Drug metabolism [5] [%] | Drug metabolism [6] [%] | Stability [8] | Compound | IC50 (COLO 205) [µM] | IC50 [7] [µM] | IC50 (HT-29) [µM]
64 | Stable | 70 | 5 | 5 | 5 | Stable | COC(=O)CC[C@H](NC(=O)c1ccc(N(C)Cc2cnc3nc(/N=N/c4ccc(O)cc4)nc(/N=N/c4ccc(O)cc4)c3n2)cc1)C(=O)OC | 4.13 | 5.74 | 3.92
71 | Stable | 70 | 5 | 5 | 5 | Stable | O=c1nc(/N=N/c2ccc(O)cc2)ccn1[C@@H]1O[C@H](CO)[C@@H](O)C1(F)F | 3.31 | 3.72 | 2.61
 |  |  |  |  |  |  | Nc1ccn([C@@H]2O[C@H](CO)[C@@H](O)C2(F)F)c(=O)n1 [GEMCITABINE] | 3.24 | 3.92 | 1.95
 |  |  |  |  |  |  | CN(Cc1cnc2nc(N)nc(N)c2n1)c1ccc(C(=O)N[C@@H](CCC(=O)O)C(=O)O)cc1 [METHOTREXATE] | 3.27 | 5.25 | 3.45
